Test results reported in ChEMBL document CHEMBL1681731, “Synthesis, in vitro anti-inflammatory and cytotoxic evaluation, and mechanism of action studies of 1-benzoyl-β-carboline and 1-benzoyl-3-carboxy-β-carboline derivatives” (Bioorg Med Chem, 2011).
Active and inactive are the calls of the source. No cut-off for these calls is given here.

Key:
[1] = test system: Radical scavenging activity; assay: Antioxidant activity assessed as residual DPPH radical scavenging activity; assay type: functional
[2] = test system: KB; assay: Cytotoxicity activity against human KB cells assessed as growth inhibition at 10 ug/ml after 72 hrs sulforhodamine B assay; assay type: functional
In short: (§1)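 Cells kept in RPMI-1640/10% FBS with antibiotics at 37 °C, 5% CO2. Trypsinized cells seeded and given compound from DMSO-diluted stock. Incubated 72 h, then fixed with 10% TCA. Stained 10 min with 0.4% sulforhodamine B in 1% HOAc, washed, dye dissolved in 10 mM Trizma. A515 read; growth relative to net protein increase of controls.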

[3] = test system: A549; assay: Cytotoxicity activity against human A549 cells assessed as growth inhibition at 10 ug/ml after 72 hrs sulforhodamine B assay; assay type: functional; settings: A549, 72 h; in short: as §1
[4] = test system: DU-145; assay: Cytotoxicity activity against human DU145 cells assessed as growth inhibition at 10 ug/ml after 72 hrs sulforhodamine B assay; assay type: functional; settings: DU-145, 72 h; in short: as §1
[5] = Cytotoxicity activity against human KBVIN cells assessed as growth inhibition at 10 ug/ml after 72 hrs sulforhodamine B assay; assay type: functional; in short: as §1
[6] = Antiinflammatory activity against human neutrophil assessed as inhibition of N-formyl-l-methionyl phenylalanine/cytochalasin B-induced superoxide anion generation by spectrophotometry; assay type: functional, cell-based
In short: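 Ferricytochrome c (0.5 mg/mL) reduction, SOD-inhibitable, with 1 mM Ca2+. Neutrophils (6 × 10^5 cells/mL) equilibrated 2 min at 37 °C, then drug or 0.1% DMSO for 5 min. Cytochalasin B 1 µg/mL preincubation, then 100 nM FMLP for 3 min. A550 monitored continuously with stirring. IC50 computed; mean ± SEM, n = 3.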

[7] = Antiinflammatory activity against human neutrophil assessed as inhibition of N-formyl-l-methionyl phenylalanine/cytochalasin B-induced elastase release; assay type: functional, cell-based
In short: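 Neutrophils (6 × 10^5/mL) supplemented with 100 µM MeO-Suc-Ala-Ala-Pro-Val-p-nitroanilide, equilibrated 2 min at 37 °C, then given drug or 0.1% DMSO vehicle for 5 min. Activated with 100 nM FMLP plus 0.5 µg/mL cytochalasin B. Absorbance at 405 nm followed continuously. Release expressed as percent of drug-free activated control. IC50 computed; mean ± SEM, n = 3.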

[8] = Antiinflammatory activity against mouse […] cells assessed as inhibition of lipopolysaccharide/interferon-gamma induced nitric oxide production; assay type: functional, cell-based; settings: Mus musculus; read-out: EC50
In short: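 RAW 264.7 cells in DMEM/10% FCS, passages 9–20. Nitrite induced by LPS (1 µg/mL) plus IFN-γ (50 U/mL) for 18 h with or without compound. Griess reagent (1% sulfanilamide, 0.1% naphthylenediamine in 5% H3PO4) read at OD550. EC50 calculated.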

[9] = species on record: Mus musculus; assay: (§2) Cytotoxicity against mouse […] cells by MTT assay; assay type: functional
In short: (§3)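 Viability of RAW 264.7 cells taken as mitochondrial reduction of MTT to formazan. Formazan read at OD550.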

[10] = test system: RAW264.7; assay: Antiinflammatory activity against mouse RAW264.7 cells assessed as reduction of lipopolysaccharide/interferon-gamma induced PGE2 production at 1 uM by EIA; assay type: functional
In short: (§4)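 RAW 264.7 macrophages (passages 9–20) stimulated with LPS/IFN-γ; compound tested at 1, 3 and 10 µM. Supernatant PGE2 measured by competitive EIA: anti-PGE2 antibody plus peroxidase-PGE2 tracer, 1 h RT; TMB/H2O2 30 min; H2SO4 stop; A450. Results given as % inhibition.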

[11] = test system: RAW264.7; assay: Antiinflammatory activity against mouse RAW264.7 cells assessed as reduction of lipopolysaccharide/interferon-gamma induced PGE2 production at 3 uM after 18 hrs; assay type: functional; settings: RAW264.7, 18 h; in short: as §4
[12] = test system: RAW264.7; assay: Antiinflammatory activity against mouse RAW264.7 cells assessed as reduction of lipopolysaccharide/interferon-gamma induced PGE2 production at 10 uM after 18 hrs; assay type: functional; settings: RAW264.7, 18 h; in short: as §4
[13] = Therapeutic index, ratio of CC50 for mouse […] cells to EC50 for inhibition of lipopolysaccharide/interferon-gamma induced nitric oxide production in mouse […] cells; assay type: cell-based; settings: read-out: TI
[14] = as §2; assay type: functional; in short: as §3

SMILES: COc1cccc(C(=O)c2nc(C(=O)O)cc3c2[nH]c2ccccc23)c1
- Activity [1]: inactive

SMILES: CC(=O)c1nccc2c1[nH]c1ccccc12
- GI50 [2]: > 40 µM
- GI50 [3]: > 40 µM
- GI50 [4]: > 40 µM
- GI50 [5]: > 40 µM
- IC50 [6]: 5.03 µM
- IC50 [7]: > 30 µM
- EC50 [8]: 6.65 µM
- CC50 [9]: Non-toxic
- inhibition at 1 µM [10]: 0%
- inhibition at 3 µM [11]: 0%
- inhibition at 10 µM [12]: 59%

SMILES: O=C(O)c1cc2c([nH]c3ccccc32)c(C(=O)c2cccc([N+](=O)[O-])c2)n1
- Activity [1]: inactive

SMILES: Cc1ccc(C(O)c2nccc3c2[nH]c2ccccc23)cc1 (stereo unspecified)
- GI50 [2]: 20.6 µM
- GI50 [3]: 26.6 µM
- GI50 [4]: 13.8 µM
- GI50 [5]: 9.29 µM
- IC50 [6]: > 30 µM
- IC50 [7]: > 30 µM
- EC50 [8]: 4.94 µM
- selectivity ratio [13]: > 100
- CC50 [9]: Non-toxic
- inhibition at 1 µM [10]: 15%
- inhibition at 3 µM [11]: 29%

SMILES: O=C(O)c1cc2c([nH]c3ccccc32)c(C(=O)c2ccccc2[N+](=O)[O-])n1
- GI50 [2]: > 40 µM
- GI50 [3]: > 40 µM
- GI50 [4]: > 40 µM
- GI50 [5]: > 40 µM
- IC50 [6]: 17.6 µM
- IC50 [7]: 13.2 µM
- EC50 [8]: 2.88 µM
- selectivity ratio [13]: 4
- CC50 [14]: 12.8 µM
- inhibition at 1 µM [10]: 0%
- inhibition at 3 µM [11]: 97%
- inhibition at 10 µM [12]: 100%
- Activity [1]: inactive

SMILES: Cc1ccccc1C(=O)c1nc(C(=O)O)cc2c1[nH]c1ccccc12
- GI50 [2]: > 40 µM
- GI50 [3]: > 40 µM
- GI50 [4]: > 40 µM
- GI50 [5]: > 40 µM
- IC50 [6]: 5.36 µM
- IC50 [7]: 14.8 µM
- EC50 [8]: 2.58 µM
- selectivity ratio [13]: > 2000
- inhibition at 1 µM [10]: 0%
- inhibition at 3 µM [11]: 82%
- inhibition at 10 µM [12]: 100%
- Activity [1]: inactive

SMILES: O=C(O)c1cc2c([nH]c3ccccc32)c(C(=O)c2ccccc2Br)n1
- GI50 [2]: > 40 µM
- GI50 [3]: > 40 µM
- GI50 [4]: > 40 µM
- GI50 [5]: > 40 µM
- IC50 [6]: 5.33 µM
- IC50 [7]: 3.07 µM
- EC50 [8]: 6.96 µM
- selectivity ratio [13]: 75
- CC50 [14]: 524 µM
- inhibition at 1 µM [10]: 0%
- inhibition at 3 µM [11]: 78%
- inhibition at 10 µM [12]: 96%
- Activity [1]: inactive

SMILES: O=C(O)c1cc2c([nH]c3ccccc32)c(C(=O)c2ccc([N+](=O)[O-])cc2)n1
- GI50 [2]: > 40 µM
- GI50 [3]: > 40 µM
- GI50 [4]: > 40 µM
- GI50 [5]: > 40 µM
- IC50 [6]: 6.65 µM
- IC50 [7]: 6.21 µM
- EC50 [8]: 2.94 µM
- selectivity ratio [13]: 5
- CC50 [14]: 15 µM
- inhibition at 1 µM [10]: 0%
- inhibition at 3 µM [11]: 92%
- inhibition at 10 µM [12]: 100%
- Activity [1]: inactive

SMILES: COc1ccccc1C(=O)c1nc(C(=O)O)cc2c1[nH]c1ccccc12
- Activity [1]: inactive

SMILES: COc1ccc(C(=O)c2nccc3c2[nH]c2ccccc23)cc1
- GI50 [2]: > 40 µM
- GI50 [3]: > 40 µM
- GI50 [4]: > 40 µM
- GI50 [5]: > 40 µM
- IC50 [6]: > 30 µM
- IC50 [7]: > 30 µM
- EC50 [8]: 4.59 µM
- selectivity ratio [13]: 18
- CC50 [14]: 83.4 µM
- inhibition at 1 µM [10]: 0%
- inhibition at 3 µM [11]: 95%
- inhibition at 10 µM [12]: 95%

SMILES: O=C(c1ccc([N+](=O)[O-])cc1)c1nccc2c1[nH]c1ccccc12
- GI50 [2]: > 40 µM
- GI50 [3]: > 40 µM
- GI50 [4]: > 40 µM
- GI50 [5]: > 40 µM
- IC50 [6]: > 30 µM
- IC50 [7]: > 30 µM
- EC50 [8]: 0.66 µM
- selectivity ratio [13]: 6
- CC50 [14]: 3.86 µM
- inhibition at 1 µM [10]: 0%
- inhibition at 3 µM [11]: 100%
- inhibition at 10 µM [12]: 100%

SMILES: Cc1cccc(C(=O)c2nc(C(=O)O)cc3c2[nH]c2ccccc23)c1
- EC50 [8]: 0.47 µM
- selectivity ratio [13]: 34
- CC50 [14]: 16.4 µM
- inhibition at 1 µM [10]: 98%
- inhibition at 3 µM [11]: 100%
- Activity [1]: inactive

SMILES: COc1ccc(C(=O)c2nc(C(=O)O)cc3c2[nH]c2ccccc23)cc1
- GI50 [2]: > 40 µM
- GI50 [3]: > 40 µM
- GI50 [4]: > 40 µM
- GI50 [5]: > 40 µM
- IC50 [6]: 16.1 µM
- IC50 [7]: 10.4 µM
- EC50 [8]: 0.23 µM
- selectivity ratio [13]: 187
- CC50 [14]: 43.1 µM
- inhibition at 1 µM [10]: 28%
- inhibition at 3 µM [11]: 98%
- Activity [1]: inactive

SMILES: Cc1ccc(C(=O)c2nc(C(=O)O)cc3c2[nH]c2ccccc23)cc1
- GI50 [2]: > 40 µM
- GI50 [3]: > 40 µM
- GI50 [4]: > 40 µM
- GI50 [5]: > 40 µM
- IC50 [6]: 6.27 µM
- IC50 [7]: 3.13 µM
- EC50 [8]: 0.5 µM
- selectivity ratio [13]: 35
- CC50 [14]: 17.7 µM
- inhibition at 1 µM [10]: 100%
- inhibition at 3 µM [11]: 100%
- Activity [1]: inactive

SMILES: O=C(O)c1cc2c([nH]c3ccccc32)c(C(=O)c2ccccc2)n1
- GI50 [2]: > 40 µM
- GI50 [3]: > 40 µM
- GI50 [4]: > 40 µM
- GI50 [5]: > 40 µM
- IC50 [6]: 17.7 µM
- IC50 [7]: 13.4 µM
- EC50 [8]: 3.65 µM
- selectivity ratio [13]: 155
- CC50 [14]: 564 µM
- inhibition at 1 µM [10]: 0%
- inhibition at 3 µM [11]: 12%
- inhibition at 10 µM [12]: 90%
- Activity [1]: inactive

SMILES: CC(=O)c1nc(C(=O)O)cc2c1[nH]c1ccccc12
- GI50 [2]: > 40 µM
- GI50 [3]: > 40 µM
- GI50 [4]: > 40 µM
- GI50 [5]: > 40 µM
- IC50 [6]: > 30 µM
- IC50 [7]: > 30 µM
- EC50 [8]: 0.25 µM
- CC50 [9]: Non-toxic
- inhibition at 1 µM [10]: 0%
- inhibition at 3 µM [11]: 0%
- inhibition at 10 µM [12]: 0%

SMILES: O=C(O)c1cc2c([nH]c3ccccc32)c(C(=O)c2ccc(Br)cc2)n1
- GI50 [2]: > 40 µM
- GI50 [3]: > 40 µM
- GI50 [4]: > 40 µM
- GI50 [5]: > 40 µM
- IC50 [6]: 2.28 µM
- IC50 [7]: 1.99 µM
- EC50 [8]: 0.53 µM
- selectivity ratio [13]: 20
- CC50 [14]: 10.7 µM
- inhibition at 1 µM [10]: 98%
- inhibition at 3 µM [11]: 100%
- Activity [1]: inactive
